MIC data for three compounds are collected here from ChEMBL document CHEMBL1781879, “Synthesis and biological characterization of arylomycin B antibiotics” (2011).

Structures are written as SMILES. Converted amounts (≈) assume the structure as drawn.

Broadly, the MIC is the lowest concentration that inhibits growth of the organism. Higher therefore signals weaker potency.

Test [1] is described as follows: Antibacterial activity against 1 x 10^7 CFU/mL Escherichia coli MG1655 PAS0260 harboring LepB P84L mutant in cation-adjusted Mueller Hinton 2 broth after 24 hrs by CLSI broth microdilution method. The test is classed as functional, Escherichia coli str. K-12 substr. MG1655. The note with it: PAS0260, 24 h. An outline of the steps:
(§1)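 CLSI broth microdilution in cation-adjusted Mueller Hinton II broth. Inoculum made by suspending organisms grown on solid media in the same broth and diluting to 1×10^7 CFU/ml; 5 μl added to 100 μl medium containing graded compound concentrations. MIC is the lowest concentration preventing visible growth, from at least three independent experiments.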

Another test concerns Brevibacillus brevis. In words: Antibacterial activity against 1 x 10^6 CFU/mL Brevibacillus brevis ATCC 8246 in cation-adjusted Mueller Hinton 2 broth after 24 hrs by CLSI broth microdilution method. The test is classed as functional. To be noted: ATCC 8246, 24 h. The method in brief: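 Brevibacillus brevis: 10⁶ cfu inoculated into 1 ml cultures in cation-adjusted Mueller Hinton II broth with compound and 1% DMSO final. Parallel tubes used 0.8% nutrient broth with 0.5% NaCl or without NaCl. Cultures shaken at 28 °C for 24 h. MIC was the lowest concentration inhibiting visible growth.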
In general terms: In broth dilution the organism is exposed to a series of concentrations in liquid medium.

A further test concerns Pseudomonas aeruginosa. Put plainly: Antibacterial activity against 1 x 10^7 CFU/mL Pseudomonas aeruginosa PAO1 PAS2008 harboring LepB P84L mutant in cation-adjusted Mueller Hinton 2 broth after 24 hrs by CLSI broth microdilution method. The test is classed as functional. The note with it: PAO1 PAS2008, 24 h. The method in brief:
as §1

Test [2] is described as follows: Antibacterial activity against 1 x 10^7 CFU/mL Staphylococcus aureus NCTC 8325 PAS8001 harboring SpsB P29S mutant in cation-adjusted Mueller Hinton 2 broth after 24 hrs by CLSI broth microdilution method. Type of test: functional, Staphylococcus aureus subsp. aureus NCTC 8325. To be noted: PAS8001, 24 h. The method in brief: as §1
Test [3] has as its system Staphylococcus epidermidis. In words: Antibacterial activity against 1 x 10^7 CFU/mL wild-type Staphylococcus epidermidis RP62A in cation-adjusted Mueller Hinton 2 broth after 24 hrs by CLSI broth microdilution method. The test is classed as functional. The method in brief:
(§2)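 CLSI broth microdilution. Bacteria from solid media were suspended in the test broth at 1×10^7 cfu/ml, and 5 μl was added to 100 μl medium containing compound. Media were cation-adjusted Mueller Hinton II (R. opacus, S. epidermidis), Todd Hewitt (S. pyogenes, S. pneumoniae) and Trypticase Soy Yeast broth (L. lactis). MIC was the lowest concentration inhibiting visible growth, from at least three independent experiments.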

In the next test the test system is Streptococcus pneumoniae. Put plainly: Antibacterial activity against 1 x 10^7 CFU/mL Streptococcus pneumoniae R800 in Todd Hewitt broth after 24 hrs by CLSI broth microdilution method. The note with it: R800, 24 h. Type of test: functional. The method in brief:
as §2

Another test deals with Streptococcus agalactiae. Put plainly: Antibacterial activity against 1 x 10^7 CFU/mL Streptococcus agalactiae COH1 after 24 hrs by CLSI broth microdilution method. The test is classed as functional. To be noted: COH1, 24 h. An outline of the steps:
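Streptococcus agalactiae tested by CLSI broth microdilution in both cation-adjusted Mueller Hinton II and Todd Hewitt broth. Inoculum was a suspension from solid media at 1×10^7 cfu/ml, with 5 μl added to 100 μl medium containing compound. MIC was the lowest concentration inhibiting visible growth, from at least three independent experiments.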

Test [4] can be described thus: Antibacterial activity against 1 x 10^7 CFU/mL Staphylococcus epidermidis RP62A PAS9002 harboring Sps1B-S31P mutant in cation-adjusted Mueller Hinton 2 broth after 24 hrs by CLSI broth microdilution method. Type of test: functional. To be noted: PAS9002, 24 h. The method in brief: as §1
Test [5] relates to Corynebacterium glutamicum. In words: Antibacterial activity against 1 x 10^7 CFU/mL Corynebacterium glutamicum ATCC 44475 in cation-adjusted Mueller Hinton 2 broth after 24 hrs by CLSI broth microdilution method. The test is classed as functional. To be noted: ATCC 44475, 24 h. An outline of the steps:
as §1

The test system of the next test is Prescottella equi. Put plainly: Antibacterial activity against 1 x 10^7 CFU/mL Rhodococcus equi ATCC 6939 in cation-adjusted Mueller Hinton 2 broth after 24 hrs by CLSI broth microdilution method. The note with it: Rhodococcus (subgen. Prescottella) equi, ATCC 6939, 24 h. The test is classed as functional. An outline of the steps:
as §1

A further test concerns Rhodococcus opacus. In words: Antibacterial activity against 1 x 10^7 CFU/mL Rhodococcus opacus DSM 1069 in cation-adjusted Mueller Hinton 2 broth after 24 hrs by CLSI broth microdilution method. The test is classed as functional. To be noted: DSM 1069, 24 h. An outline of the steps:
as §2

A further test relates to Streptococcus pyogenes. Put plainly: Antibacterial activity against 1 x 10^7 CFU/mL Streptococcus pyogenes M1-5448 in Todd Hewitt broth after 24 hrs by CLSI broth microdilution method. The test is classed as functional. The note with it: M1-5448, 24 h. An outline of the steps:
as §2

Another test concerns Lactococcus lactis. Put plainly: Antibacterial activity against 1 x 10^7 CFU/mL Lactococcus lactis ATCC 19257 in trypticase soy yeast broth after 24 hrs by CLSI broth microdilution method. The test is classed as functional. The note with it: ATCC 19257, 24 h. The method in brief: as §2

Regarding `CCCCCCCCCCCCCCCC(=O)N(C)[C@H](CO)C(=O)N[C@H](C)C(=O)NCC(=O)N(C)[C@@H]1C(=O)N[C@@H](C)C(=O)N[C@H](C(=O)O)Cc2cc(N)c(O)c(c2)-c2cc1ccc2O`, the MIC in [1] was 16 mg/L (≈ 17.9 µM); against Brevibacillus brevis it was over 64 mg/L; in the test with Pseudomonas aeruginosa, 32 mg/L (≈ 35.7 µM); in [2], 64 mg/L (≈ 71.4 µM); in test [3], 8 mg/L (≈ 8.93 µM).

As for `CCCCCCCCCCCCCCCC(=O)N(C)[C@H](CO)C(=O)N[C@H](C)C(=O)NCC(=O)N(C)[C@@H]1C(=O)N[C@@H](C)C(=O)N[C@H](C(=O)O)Cc2cc(c(O)c([N+](=O)[O-])c2)-c2cc1ccc2O`, the MIC against Streptococcus pneumoniae was 16 mg/L (≈ 17.3 µM); in test [1], 2 mg/L (≈ 2.16 µM); against Streptococcus agalactiae, 8 mg/L (≈ 8.64 µM); in [4], 8 mg/L (≈ 8.64 µM); against Brevibacillus brevis it was over 64 mg/L; in test [5] it was 2 mg/L (≈ 2.16 µM). Besides, the MIC against Prescottella equi amounted to 32 mg/L (≈ 34.6 µM); against Rhodococcus opacus, 4 mg/L (≈ 4.32 µM); against Streptococcus pyogenes it was 4 mg/L (≈ 4.32 µM); with Lactococcus lactis it was 32 mg/L (≈ 34.6 µM); in the test with Pseudomonas aeruginosa, 4 mg/L (≈ 4.32 µM); in test [2], 4 mg/L (≈ 4.32 µM). The compound also came in with a minimal inhibitory concentration (MIC) in test [3] of 0.25 mg/L (≈ 0.27 µM).

For `CCCCCCCCCCCCCCCC(=O)N(C)[C@H](CO)C(=O)N[C@H](C)C(=O)NCC(=O)N(C)[C@@H]1C(=O)N[C@@H](C)C(=O)N[C@H](C(=O)O)Cc2ccc(O)c(c2)-c2cc1ccc2O` [ARYLOMYCIN C16], the MIC was 8 mg/L (≈ 9.08 µM) against Streptococcus pneumoniae; 2 mg/L (≈ 2.27 µM) in test [1]; over 128 mg/L in the test on Streptococcus agalactiae; 8 mg/L (≈ 9.08 µM) in test [4]; over 64 mg/L with Brevibacillus brevis; 2 mg/L (≈ 2.27 µM) in test [5]. The MIC against Prescottella equi amounted to 16 mg/L (≈ 18.2 µM); against Rhodococcus opacus, 1 mg/L (≈ 1.13 µM); against Streptococcus pyogenes, 8 mg/L (≈ 9.08 µM); in the test on Lactococcus lactis, 16 mg/L (≈ 18.2 µM); against Pseudomonas aeruginosa, 4 mg/L (≈ 4.54 µM); in test [2], 4 mg/L (≈ 4.54 µM). The compound also came in with an MIC in [3] of 0.25 mg/L (≈ 0.284 µM).
